How the values were obtained:
[1] = molecular target: T1, Mu-type opioid receptor (Rattus norvegicus, UniProt P33535); experiment: Binding affinity towards Opioid receptor mu 1 by displacing [3H]DAMGO in rat brain membranes.; type: cell membranes
In short: (§1)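 Rat brain minus cerebellum homogenised in 0.32 M sucrose/10 mM Tris-HCl and spun. The pellet was preincubated 1 h to strip endogenous opioids. GF/B filtration, scintillation counting.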

[2] = molecular target: T1, Mu-type opioid receptor; experiment: Inhibitory activity against [3H]DAMGO binding to Opioid receptor mu 1 in rat brain membranes; type: cell membranes; in short: as §1
[3] = Potency for inhibition of forskolin-stimulated cyclic AMP accumulation in SH-SY5Y cells; type: functional, cell-based; conditions: Homo sapiens
In short: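 SH-SY5Y cells at 85-100% confluence in 24-well plates, in serum-free F12/DMEM with 0.5 mM IBMX, protease inhibitors and DADLE δ-blocker, 10 min at 37 °C. Then 10 µM forskolin plus ligand over a concentration range, 15 min at 37 °C. Ethanol extraction, cAMP measured by commercial kit. Triplicate wells averaged, IC50 fitted.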

T1 sequence (P33535 whole entry): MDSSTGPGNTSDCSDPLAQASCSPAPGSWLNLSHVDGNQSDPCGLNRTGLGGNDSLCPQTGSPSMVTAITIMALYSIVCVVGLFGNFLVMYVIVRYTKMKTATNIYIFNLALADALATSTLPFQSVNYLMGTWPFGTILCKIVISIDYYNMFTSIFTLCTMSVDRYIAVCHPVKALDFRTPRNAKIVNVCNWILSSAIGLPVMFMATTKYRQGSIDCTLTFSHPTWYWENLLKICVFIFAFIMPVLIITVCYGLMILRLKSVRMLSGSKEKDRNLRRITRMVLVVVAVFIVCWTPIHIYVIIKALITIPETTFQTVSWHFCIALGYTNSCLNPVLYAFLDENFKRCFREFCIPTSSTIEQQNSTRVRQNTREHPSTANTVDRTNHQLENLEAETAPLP

Row | Compound | Ki [1] [µM] | IC50 [2] [µM] | IC50 [3] [µM]
1 | NC(=O)[C@H](Cc1ccccc1)NC(=O)[C@H](Cc1c[nH]c2ccccc12)NC(=O)[C@@H]1CCCN1C(=O)C[C@@H](N)Cc1ccc(O)cc1 | 0.026 | 0.99 | 
2 | NC(=O)[C@H](Cc1ccccc1)NC(=O)[C@H](Cc1c[nH]c2ccccc12)NC(=O)C[C@H]1CCCN1C(=O)[C@@H](N)Cc1ccc(O)cc1 | 0.067 | 0.079 | 0.045
3 | NC(=O)[C@H](Cc1ccccc1)NC(=O)[C@H](Cc1c[nH]c2ccccc12)NC(=O)C[C@@H]1CCCN1C(=O)[C@@H](N)Cc1ccc(O)cc1 | 0.0021 | 0.004 | 0.00653
4 | NC(=O)C[C@H](Cc1ccccc1)NC(=O)[C@H](Cc1c[nH]c2ccccc12)NC(=O)[C@@H]1CCCN1C(=O)[C@@H](N)Cc1ccc(O)cc1 | 0.079 | 0.0801 | 
5 | NC(=O)[C@H](Cc1ccccc1)NC(=O)C[C@H](Cc1c[nH]c2ccccc12)NC(=O)[C@@H]1CCCN1C(=O)[C@@H](N)Cc1ccc(O)cc1 | 0.073 | 0.0233 | 
6 | C[C@@H](NC(=O)[C@@H](N)Cc1ccc(O)cc1)C(=O)NCC(=O)N(C)[C@@H](Cc1ccccc1)C(=O)NCCO [DAMGO] |  |  | 0.0011
7 | NC(=O)[C@H](Cc1ccccc1)NC(=O)[C@H](Cc1c[nH]c2ccccc12)NC(=O)[C@@H]1CCCN1C(=O)[C@@H](N)Cc1ccc(O)cc1 [ENDOMORPHIN-1] |  |  | 0.0191
